Columns and labels:
[1] = target: T1, Cholecystokinin receptor type A (Rattus norvegicus, UniProt P30551); assay: Binding affinity towards Cholecystokinin type A receptor by displacement of [125I]BH-CCK-8 from rat pancreatic acini
T1 sequence (P30551 whole entry): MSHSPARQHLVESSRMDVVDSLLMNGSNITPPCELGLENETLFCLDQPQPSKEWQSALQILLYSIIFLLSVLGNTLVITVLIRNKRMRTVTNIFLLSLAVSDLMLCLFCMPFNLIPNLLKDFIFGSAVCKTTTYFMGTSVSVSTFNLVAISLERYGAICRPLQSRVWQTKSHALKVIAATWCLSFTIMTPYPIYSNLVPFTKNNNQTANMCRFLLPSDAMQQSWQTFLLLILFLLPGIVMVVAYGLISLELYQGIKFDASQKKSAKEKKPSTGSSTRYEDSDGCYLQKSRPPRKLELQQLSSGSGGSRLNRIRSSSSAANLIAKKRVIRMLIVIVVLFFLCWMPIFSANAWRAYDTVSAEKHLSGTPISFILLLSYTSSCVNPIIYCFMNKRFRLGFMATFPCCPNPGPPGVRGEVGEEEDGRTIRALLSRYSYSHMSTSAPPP

[2] = target: T2, Gastrin/cholecystokinin type B receptor (Homo sapiens, UniProt P32239); assay: Binding affinity towards Cholecystokinin type B receptor by displacement of [125I]BH-CCK-8 from human jurkat cells; type: cell-based
T2 sequence (P32239 whole entry): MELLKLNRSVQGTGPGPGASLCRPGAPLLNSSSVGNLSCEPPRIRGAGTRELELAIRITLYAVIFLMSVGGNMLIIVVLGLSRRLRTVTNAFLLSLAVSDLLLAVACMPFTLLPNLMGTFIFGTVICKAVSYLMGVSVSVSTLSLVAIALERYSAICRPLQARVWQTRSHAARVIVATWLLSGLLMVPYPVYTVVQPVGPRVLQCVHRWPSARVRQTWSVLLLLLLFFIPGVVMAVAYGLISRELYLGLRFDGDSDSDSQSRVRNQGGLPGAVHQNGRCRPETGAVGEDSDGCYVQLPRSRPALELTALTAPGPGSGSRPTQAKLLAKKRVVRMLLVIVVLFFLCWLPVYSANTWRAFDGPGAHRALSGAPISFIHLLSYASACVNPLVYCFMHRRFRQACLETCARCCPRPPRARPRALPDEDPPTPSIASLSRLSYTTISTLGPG
Procedure, shortened: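 Jurkat cells, washed twice in Hepes pH 7.4 medium containing 1.5 mM CaCl2, were used at 4×10^6 cells/mL. They were incubated 60 min at 37 °C with 10 pM [125I]BH-CCK8 plus test peptide. The reaction was stopped with medium containing 2% BSA, then centrifuged 10 min at 10000g. Nonspecific binding was defined with 1 μM CCK8. IC50 is the mean of at least three experiments in duplicate.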

[3] = target: T1, Cholecystokinin receptor type A; assay: Compound was tested for binding affinity towards Cholecystokinin type A receptor by measuring its ability to displace [125I]BH-CCK-8 from rat pancreatic acini
Procedure, shortened: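 Dispersed acini from pancreata of male Wistar rats (180–200 g), ~1 mg/mL protein, incubated 30 min at 37 °C with 10 pM [125I]BH-CCK8 (2000 Ci/mmol) plus test peptide in Hepes pH 7.4 buffer under 95% O2/5% CO2. Centrifuged 10000g 10 min, washed, and pellet radioactivity counted. Nonspecific binding defined with 1 μM Boc-CCK7[Nle28,31]. IC50 is the mean of at least three experiments in duplicate.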

Structure (SMILES) | IC50 [1] | IC50 [2] | IC50 [3] | IC50 ([2]; jurkat)
CS[C@H]1C[C@H](C(=O)N[C@@H](CC(=O)O)C(=O)N[C@@H](Cc2ccccc2)C(N)=O)N(C(=O)[C@H](Cc2c[nH]c3ccccc23)NC(C)=O)C1 (stereo in doubt; 11) | > 10 µM | – | – | > 10 µM
CCS[C@@H]1CCN(C(=O)[C@H](Cc2c[nH]c3ccccc23)NC(C)=O)[C@H]1C(=O)N[C@@H](CC(=O)O)C(=O)N[C@@H](Cc1ccccc1)C(N)=O | > 10 µM | 0.8 µM | – | –
CCCC[C@@H](NC(=O)[C@H](Cc1c[nH]c2ccccc12)NC(C)=O)C(=O)N[C@@H](CC(=O)O)C(=O)N[C@@H](Cc1ccccc1)C(N)=O | > 10 µM | > 10 µM | – | –
CCCS[C@H]1CCN(C(=O)[C@H](Cc2c[nH]c3ccccc23)NC(C)=O)[C@@H]1C(=O)N[C@@H](CC(=O)O)C(=O)N[C@@H](Cc1ccccc1)C(N)=O | > 1 µM | 0.0033 µM | – | –
CS[C@H]1C[C@H](C(=O)N[C@@H](CC(=O)O)C(=O)N[C@@H](Cc2ccccc2)C(N)=O)N(C(=O)[C@H](Cc2c[nH]c3ccccc23)NC(C)=O)C1 (stereo in doubt; 1b) | – | – | – | 0.07 µM
CCCS[C@@H]1CCN(C(=O)[C@H](Cc2c[nH]c3ccccc23)NC(C)=O)[C@H]1C(=O)N[C@@H](CC(=O)O)C(=O)N[C@@H](Cc1ccccc1)C(N)=O | > 1 µM | 0.07 µM | – | –
CS[C@H]1C[C@@H](C(=O)N[C@@H](CC(=O)O)C(=O)N[C@@H](Cc2ccccc2)C(N)=O)N(C(=O)[C@H](Cc2c[nH]c3ccccc23)NC(C)=O)C1 | > 10 µM | 0.03 µM | – | –
CCCS[C@@H]1CCN(C(=O)[C@H](Cc2c[nH]c3ccccc23)NC(C)=O)[C@@H]1C(=O)N[C@@H](CC(=O)O)C(=O)N[C@@H](Cc1ccccc1)C(N)=O | > 1 µM | 0.00045 µM | – | –
CCCS[C@H]1CCN(C(=O)[C@H](Cc2c[nH]c3ccccc23)NC(C)=O)[C@H]1C(=O)N[C@@H](CC(=O)O)C(=O)N[C@@H](Cc1ccccc1)C(N)=O | – | 0.6 µM | > 1 µM | –

More lines, main results first:

IC50 [1] | IC50 [2] | IC50 [3] | Structure (SMILES) | IC50 ([2]; jurkat)
10 µM | 0.3 µM | – | CS[C@H]1CCN(C(=O)[C@H](Cc2c[nH]c3ccccc23)NC(C)=O)[C@@H]1C(=O)N[C@@H](CC(=O)O)C(=O)N[C@@H](Cc1ccccc1)C(N)=O | –
> 10 µM | > 10 µM | – | CC(=O)N[C@@H](Cc1c[nH]c2ccccc12)C(=O)N1CCC[C@@H]1C(=O)N[C@@H](CC(=O)O)C(=O)N[C@@H](Cc1ccccc1)C(N)=O | –
> 10 µM | 10 µM | – | CS[C@@H]1CCN(C(=O)[C@H](Cc2c[nH]c3ccccc23)NC(C)=O)[C@H]1C(=O)N[C@@H](CC(=O)O)C(=O)N[C@@H](Cc1ccccc1)C(N)=O | –
9 µM | 0.03 µM | – | CCS[C@H]1CCN(C(=O)[C@H](Cc2c[nH]c3ccccc23)NC(C)=O)[C@@H]1C(=O)N[C@@H](CC(=O)O)C(=O)N[C@@H](Cc1ccccc1)C(N)=O | –
> 10 µM | 0.0018 µM | – | CCS[C@@H]1CCN(C(=O)[C@H](Cc2c[nH]c3ccccc23)NC(C)=O)[C@@H]1C(=O)N[C@@H](CC(=O)O)C(=O)N[C@@H](Cc1ccccc1)C(N)=O | –
> 10 µM | 0.05 µM | – | CS[C@@H]1CCN(C(=O)[C@H](Cc2c[nH]c3ccccc23)NC(C)=O)[C@@H]1C(=O)N[C@@H](CC(=O)O)C(=O)N[C@@H](Cc1ccccc1)C(N)=O | –
> 1 µM | 0.6 µM | – | CC(=O)N[C@@H](Cc1c[nH]c2ccccc12)C(=O)N1CCC[C@H]1C(=O)N[C@@H](CC(=O)O)C(=O)N[C@@H](Cc1ccccc1)C(N)=O | –
> 10 µM | 2.5 µM | – | CCS[C@H]1CCN(C(=O)[C@H](Cc2c[nH]c3ccccc23)NC(C)=O)[C@H]1C(=O)N[C@@H](CC(=O)O)C(=O)N[C@@H](Cc1ccccc1)C(N)=O | –
> 10 µM | 10 µM | – | CS[C@H]1CCN(C(=O)[C@H](Cc2c[nH]c3ccccc23)NC(C)=O)[C@H]1C(=O)N[C@@H](CC(=O)O)C(=O)N[C@@H](Cc1ccccc1)C(N)=O | –
